Legend:
130nt-RNA = experiment: EMSA, binding to 32P-labelled 130nt-RNA; parameters: species or system Trypanosoma cruzi; conditions: peptide 9 to 30 μM
Summary of the method: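 The probe was a T7 transcript radiolabelled with [α-32P]UTP, gel-purified and desalted on Sephadex G-50. Probe (0.72 nM) was incubated with increasing peptide for 30 min at 37 °C. Peptide stocks were 500 μM in PBS with 30 μM ZnCl2. Gels were dried and phosphorimaged. Kd is the peptide concentration giving 50 % RNA bound, from a Hill-equation fit.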

135nt-ssDNA = experiment: EMSA, binding to 32P-labelled 135nt-ssDNA; parameters: species or system Trypanosoma cruzi
29/mm29c DNA duplex = experiment: DNA-melting assay on mismatched duplex; format: biochemical; conditions: 1 μM peptide, 32P-29mer/mm29c duplex
Summary of the method: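 A 32P-29mer and its complementary strand carrying four internal mismatches (mm29c) were annealed in water: 5 min at 95 °C, NaCl added to 50 mM, then slowly cooled to 22 °C. It was incubated 5 min at 25–55 °C, sampled every 5 °C into ice-cold tRNA/SDS/Ficoll stop mix, run on native 15 % PAGE and phosphorimaged.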

135bp-dsDNA = experiment: EMSA, binding to 32P-labelled 135bp-dsDNA; parameters: species or system Trypanosoma cruzi; conditions: peptide 0.9-30 μM
stable duplexes = conditions: read-out: Conc50, concentration required to reach the formation of 50% of stable duplexes as a measure of NAC activity; NO = no observed activity; cited from earlier work

Row | Substance | RNA-binding affinity (in words) (130nt-RNA) | ssDNA-binding affinity (in words) (135nt-ssDNA) | effect on the Tm of the mismatched DNA duplex (in words) (29/mm29c DNA duplex) | dsDNA-binding affinity (in words) (135bp-dsDNA) | EC50 (stable duplexes) [µM]
1 | LT……CPHCDSTLTGFSGLVSHCRSFHP [compound 5032] | complete loss of affinity | very low affinity | does not have any influence on the Tm | no affinity | > 30
2 | TVPPSAREEDVSPV…TLTRRRKEKC [compound 5030] | eliminated | – | does not have any influence on the Tm | complete loss of binding affinity | > 30

Source: article PMC2805920 (Biochemical Journal, 2009)
